High-throughput results as filed in PubChem BioAssay.
Sampled rows, rich in hits. Any-hit rate of the full collection: about 1.9%.
VIM-2 inhibitor: inhibitors of Pseudomonas aeruginosa VIM-2 metallo-beta-lactamase. purified VIM-2, nitrocefin hydrolysis, epi-absorbance fluorescence. inhibition, % at 5.6 µM. hit rate 0.89% among 290,000. AID 1527;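 active = inhibition above the mean of all tested compounds plus 3 SD, cutoff set per screening run, cut at about 7.5% in these data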;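 note: red hydrolysis product quenches plate fluorescence so inhibitors raise well fluorescence; 0% = enzyme with DMSO and 100% = DMSO without enzyme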
T cell HTS: modulates CD8 T cell binding to vesicles | 2C CD8+ T cell-vesicle binding, flow cytometry; stronger effect = lower value | response (vesicle binding), % at 7 µM | hit rate 0.068% among 330,000;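 active = response, share of CD8 T cells binding vesicles, and their 90th percentile fluorescence all below set limits, cut at about 80% in these data, passing the limit was not always enough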;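 note: values below 100% mean blocked vesicle binding to the CD8+ T cells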
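Assay system – 2C mouse CD8+ T cells · Also added – QL9-loaded Drosophila micro-vesicles · Timing – Cell–vesicle co-incubation 1.5 h at 37 °C, staining 20 min on ice · Signal – flow cytometry of vesicle-bound cells · Measure – percent CD8+ FL2 mean versus row control · Controls – Peptide-free naked vesicles (low) and QL9 vesicles with 0.7% DMSO vehicle (high)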
CTSL1 counter: blocks F. hepatica cathepsin L1 in PFM18AAP counter-screen; recombinant F. hepatica cathepsin L1, Z-Leu-Arg-MCA fluorescence; AID 1906; inhibition, % at 5.96 µM; hit rate 0.49% among 300,000;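 active = inhibition above the mean of all tested compounds plus 3 SD, set per screening campaign, cut at about 17% in these data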;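 note: 0% = plate median of test compound wells and 100% = 1 µM Z-Phe-Ala-diazomethylketone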
IMP-1 inh-1: blocks Pseudomonas aeruginosa IMP-1 metallo-beta-lactamase | inhibition, % at 5.6 µM | purified IMP-1, nitrocefin hydrolysis, epi-absorbance fluorescence | hit rate 0.45% among 290,000 | AID 1556;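 active = inhibition above the mean plus 3 SD of all compounds in the same screening run, cut at about 4.5% in these data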;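 note: 0% = IMP-1 with DMSO and 100% = DMSO wells lacking enzyme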
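System: purified IMP-1; amount: IMP-1 0.2 nM before substrate addition; compound: single dose, 5.6 µM; times: 25 °C, 15 min preincubation, 25 min reaction; signal: Epi-absorbance via hydrolysed-nitrocefin quenching of white-plate fluorescence, 480/530 nm, EDTA stop; benchmarks: DMSO with and without IMP-1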
pCIP destab: compounds decreasing mouse p/CIP protein stability. AID 1984. F442A p/CIP-EGFP cells, EGFP fluorescence, 16 h. decrease of EGFP signal, % at 10 µM. Q05BA5. hit rate 0.01% among 290,000;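 active = EGFP signal decrease of at least 30% at 10 µM or well 3 SD below plate mean, unless failing retest; inactive = the rest, including hits failing retest or dose response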
UBC9 SUMO inh: inhibitors of human SUMOylation (UBC9); HTRF SUMOylation assay, SAE1/SAE2 + UBC9, in vitro; inhibition, % at 35 µM; hit rate 0.36% among 290,000; AID 2006; P63279; in the data active = inhibition above about 50%, passing the limit was not always enough
Target sequence (P63279 whole entry, looked up): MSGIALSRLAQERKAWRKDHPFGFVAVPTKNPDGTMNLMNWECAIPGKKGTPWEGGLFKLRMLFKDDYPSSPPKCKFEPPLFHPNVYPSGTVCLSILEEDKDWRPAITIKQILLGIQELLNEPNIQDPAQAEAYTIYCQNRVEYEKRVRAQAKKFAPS
IMP-1 inh-2: blocks IMP-1 metallo-beta-lactamase in VIM-2 selectivity screen; shares compounds with VIM-2 inhibitor; purified IMP-1, nitrocefin hydrolysis, epi-absorbance fluorescence; inhibition, % at 5.6 µM; 1,300 tested, under 10 active; call rule not given here;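 note: 0% = enzyme with vehicle and 100% = vehicle without enzyme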
VIM-2 FRET ctr: VIM-2 FRET inhibition, artifact counter-screen | shares compounds with VIM-2 inhibitor | purified VIM-2, CCF2 FRET substrate hydrolysis | inhibition, % at 5.6 µM | hit rate 23% among 1,300 | AID 1857;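 active = inhibition above the mean of all tested compounds plus 3 SD, cut at about 19% in these data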;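 note: 0% = VIM-2 plus DMSO and 100% = no enzyme wells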
TEM-1 counter: blocks E. coli TEM-1 beta-lactamase in VIM-2 selectivity screen | Purified TEM-1, nitrocefin hydrolysis, epi-absorbance fluorescence | shares compounds with VIM-2 inhibitor | AID 1866 | inhibition, % at 5.6 µM | hit rate 3% among 1,300;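 active = inhibition above that campaign's mean inhibition plus 3 SD, cut at about 0.46% in these data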;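 note: 0% = TEM-1 with DMSO and 100% = TEM-1 with 100 µM potassium clavulanate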
Target sequence (P62593 whole entry, looked up): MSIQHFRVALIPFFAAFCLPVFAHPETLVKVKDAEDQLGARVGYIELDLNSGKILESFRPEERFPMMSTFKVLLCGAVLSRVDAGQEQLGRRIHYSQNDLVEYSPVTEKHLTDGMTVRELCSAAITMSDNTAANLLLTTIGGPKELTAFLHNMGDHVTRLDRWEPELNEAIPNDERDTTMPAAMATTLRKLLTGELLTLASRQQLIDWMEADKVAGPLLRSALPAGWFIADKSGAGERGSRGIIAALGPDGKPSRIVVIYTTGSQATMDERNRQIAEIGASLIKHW
VIM-2 confirm 2: confirmation of P. aeruginosa VIM-2 metallo-beta-lactamase inhibitors; shares compounds with VIM-2 inhibitor; purified VIM-2, nitrocefin hydrolysis, epi-absorbance; inhibition, % at 5.6 µM; hit rate 96% among 1,300; AID 2187;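 active = inhibition of the VIM-2 beta-lactamase enzyme above about 11% from the earlier first-round screen, limit read from the data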;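 note: 0% = VIM-2 with DMSO and 100% = buffer wells without enzyme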
* hit, by the source's call.

How did O=C(NCc1ccccc1)C1=C[C@H](C2CC2)C[C@H](OCCCCO)O1 do in these assays?
VIM-2 inhibitor: -3; T cell HTS: 302; CTSL1 counter: -2; IMP-1 inh-1: -1; pCIP destab: -13; UBC9 SUMO inh: 0

How did CCc1cc2c(CN3CCN(CCO)CC3)cc(=O)oc2cc1O do in these assays?
VIM-2 inhibitor: 18*; T cell HTS: 262; CTSL1 counter: -2; IMP-1 inh-1: -3; pCIP destab: 0; UBC9 SUMO inh: 45; IMP-1 inh-2: -3; VIM-2 FRET ctr: -19; TEM-1 counter: -7; VIM-2 confirm 2: 25*

How did O=C(Nc1ccccc1C(=O)Nc1ccncc1)c1cccc([N+](=O)[O-])c1 do in these assays?
VIM-2 inhibitor: 13*; T cell HTS: 315; CTSL1 counter: 2; IMP-1 inh-1: -1; pCIP destab: -21; UBC9 SUMO inh: 5; IMP-1 inh-2: -3; VIM-2 FRET ctr: -11; TEM-1 counter: -5; VIM-2 confirm 2: 25*

Results for CCOc1cc(C(=O)N=c2sccn2C)ccc1OC(F)F ?
VIM-2 inhibitor: -2; T cell HTS: 308; CTSL1 counter: 5; IMP-1 inh-1: -3; pCIP destab: -11; UBC9 SUMO inh: 10

Results for CCN1CCN(c2ccc(N=Cc3ccccc3O)cc2)CC1 ?
VIM-2 inhibitor: 40*; T cell HTS: 269; CTSL1 counter: -2; IMP-1 inh-1: -10; pCIP destab: -7; UBC9 SUMO inh: 8; IMP-1 inh-2: -8; VIM-2 FRET ctr: -5; TEM-1 counter: -6; VIM-2 confirm 2: 28*

How did CCN(C(=O)COC(=O)/C=C/c1c(C)nn(-c2ccccc2)c1C)C1CCS(=O)(=O)C1 (stereo not given) do in these assays?
VIM-2 inhibitor: -2; T cell HTS: 215; CTSL1 counter: 4; IMP-1 inh-1: -3; pCIP destab: -20; UBC9 SUMO inh: 7

How did OCCC1CN(Cc2ccccc2-c2ccco2)CCN1C1CCCC1 (stereo not given) do in these assays?
VIM-2 inhibitor: -3; T cell HTS: 258; CTSL1 counter: -1; IMP-1 inh-1: -3; pCIP destab: -3; UBC9 SUMO inh: 21

Results for Cc1nn(CC(=O)NCCCN2CCC(N3CCCCC3)CC2)c(=O)c2cc(-c3ccccc3)nn12 ?
VIM-2 inhibitor: 22*; T cell HTS: 374; CTSL1 counter: -2; IMP-1 inh-1: -2; pCIP destab: 0; UBC9 SUMO inh: 10; IMP-1 inh-2: -4; VIM-2 FRET ctr: -1; TEM-1 counter: -6; VIM-2 confirm 2: 37*

Results for COc1cc(C(=O)NCC(=O)N/N=C(/C)c2cccs2)cc(OC)c1OC ?
VIM-2 inhibitor: 0; T cell HTS: 326; CTSL1 counter: 0; IMP-1 inh-1: 0; pCIP destab: -3; UBC9 SUMO inh: 0

Results for CCCCCCCn1c(=N)n(CC(=O)c2ccco2)c2ccccc21 ?
VIM-2 inhibitor: 18*; T cell HTS: 279; CTSL1 counter: 3; IMP-1 inh-1: -3; pCIP destab: -4; UBC9 SUMO inh: 10; IMP-1 inh-2: -3; VIM-2 FRET ctr: -1; TEM-1 counter: -6; VIM-2 confirm 2: 3

What do the screens show for `Cc1ccc(C(=O)N2CCN(c3ccc(C(F)(F)F)cn3)CC2)o1`?
T cell HTS: 155

Results for c1ccc(CNc2ncnc3ccccc23)cc1 ?
VIM-2 inhibitor: 1; T cell HTS: 162; CTSL1 counter: 1; IMP-1 inh-1: -2; pCIP destab: -7; UBC9 SUMO inh: 8

What do the screens show for `CN1CCN(c2nc(-c3cc4ccccc4o3)cs2)CC1`?
VIM-2 inhibitor: 2; T cell HTS: 234; CTSL1 counter: 1; IMP-1 inh-1: -2; pCIP destab: 3; UBC9 SUMO inh: 6

What do the screens show for `Cc1ccc(/C([O-])=C(/C(=S)NCc2ccco2)[n+]2ccccc2)cc1`?
VIM-2 inhibitor: -1; T cell HTS: 256; CTSL1 counter: 2; IMP-1 inh-1: 2; pCIP destab: -18; UBC9 SUMO inh: 18

Results for O=C(CCCN1C(=O)c2cccc3cccc(c23)C1=O)NC1CCS(=O)(=O)C1 (stereo not given) ?
VIM-2 inhibitor: 15*; T cell HTS: 397; CTSL1 counter: 2; IMP-1 inh-1: -3; pCIP destab: -12; UBC9 SUMO inh: 6; IMP-1 inh-2: -2; VIM-2 FRET ctr: -2; TEM-1 counter: 0; VIM-2 confirm 2: 22*

Results for CC1(C)Cc2c(sc3nc(-c4ccccc4)oc(=O)c23)CO1 ?
VIM-2 inhibitor: -2; T cell HTS: 551; CTSL1 counter: 2; IMP-1 inh-1: -2; pCIP destab: 4; UBC9 SUMO inh: 1

How did N#Cc1cc2c(=O)n3ccccc3nc2n(CCCn2ccnc2)c1=N do in these assays?
VIM-2 inhibitor: 45*; T cell HTS: inactive; CTSL1 counter: 2; IMP-1 inh-1: 0; pCIP destab: 10; UBC9 SUMO inh: 13; IMP-1 inh-2: -2; VIM-2 FRET ctr: -10; TEM-1 counter: -3; VIM-2 confirm 2: 78*

How did COc1ccc2c(c1)c(=O)c(C(=O)O)c(-c1ccc3c(c1)OCO3)n2C do in these assays?
VIM-2 inhibitor: 40*; T cell HTS: 388; CTSL1 counter: -1; IMP-1 inh-1: -1; pCIP destab: -8; UBC9 SUMO inh: 22; IMP-1 inh-2: -3; VIM-2 FRET ctr: 73*; TEM-1 counter: -6; VIM-2 confirm 2: 59*

How did COc1ccc(/C=C2\SC(=S)N(CCC(=O)N3CCOCC3)C2=O)cc1 do in these assays?
VIM-2 inhibitor: -3; T cell HTS: 174; CTSL1 counter: 0; IMP-1 inh-1: 0; pCIP destab: -11; UBC9 SUMO inh: 6

How did Cc1cc(C)cc(OCC(=O)OC/C(O)=C(\C#N)c2nc3ccccc3[nH]2)c1 do in these assays?
VIM-2 inhibitor: 14*; T cell HTS: 200; CTSL1 counter: 0; IMP-1 inh-1: 1; pCIP destab: 3; UBC9 SUMO inh: 3; IMP-1 inh-2: -3; VIM-2 FRET ctr: -8; TEM-1 counter: -4; VIM-2 confirm 2: 5

How did Nc1nc(=S)c2ncn(C3OC(CO)C(O)C3O)c2[nH]1 (stereo not given) do in these assays?
VIM-2 inhibitor: 22*; T cell HTS: 225; CTSL1 counter: -4; IMP-1 inh-1: 0; pCIP destab: 3; UBC9 SUMO inh: 34; IMP-1 inh-2: -1; VIM-2 FRET ctr: 31*; TEM-1 counter: -6; VIM-2 confirm 2: 26*
